# Results taken from ChEMBL document CHEMBL1152990, “The mechanism of action of beta-D-2'-deoxy-2'-fluoro-2'-C-methylcytidine involves a second metabolic pathway leading to beta-D-2'-deoxy-2'-fluoro-2'-C-methyluridine 5'-triphosphate, a potent inhibitor of the hepatitis C virus RNA-dependent RNA polymerase” (Antimicrob Agents Chemother, 2008).
# Calls of active or inactive are those of the source. The rule behind the calls is not given here.
# Legend:
# Huh-7 [1] = experiment: Activity of cloned NDPK in human HuH7 cells assessed as formation of uridine triphosphate by spectrophotometry; type: cell-based
# Procedure, shortened: (§1)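 Recombinant human kinase read out by PK/LDH coupling, following NADH oxidation at 340 nm. Rates were measured over varied substrate levels and fitted for steady-state parameters.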
# Huh-7 [2] = experiment: Ratio of Kcat to Km for cloned NDPK in human HuH7 cells assessed as formation of uridine triphosphate by spectrophotometry; type: cell-based; procedure, shortened: as §1
# Hepatitis C virus [3] = experiment: Antiviral activity against HCV harboring NS5B polymerase S282T mutation infected in human HuH7 cells assessed as inhibition of viral RNA replication after 4 days by replicon assay in absence of DCTD inhibitor zedularine; type: functional; settings: Hepacivirus hominis; Huh-7
# Procedure, shortened: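 Huh-7 clone A subgenomic replicon cells carrying NS5B S282T (selected by serial passage with 2′-C-methyladenosine) were seeded at 1,500 cells/well without G418. Threefold compound dilutions were added alone or with 100 μM zebularine, followed by 4 days at 37°C, 5% CO2. Replicon RNA was quantified by single-step multiplex RT-PCR, and activity was taken as ΔCT versus the no-drug control to give EC90.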
# Hepatitis C virus [4] = experiment: Antiviral activity against wild type HCV infected in human HuH7 cells assessed as inhibition of viral RNA replication after 4 days by replicon assay in absence of DCTD inhibitor zedularine; type: functional; settings: Hepacivirus hominis; Huh-7
# Procedure, shortened: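 Clone A Huh-7 replicon cells at 1,500 cells/well, without G418. Threefold serial compound dilutions were given with or without 100 μM zebularine, for 4 days at 37°C in 5% CO2. Replicon RNA was quantified by single-step multiplex RT-PCR, and activity was taken as ΔCT relative to the no-drug control.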
# [5] = tested on: C[C@@]1(F)[C@H](O)[C@@H](COP(=O)(O)OP(=O)(O)OP(=O)(O)O)O[C@H]1n1ccc(N)nc1=O; experiment: (§2) Activity of HCV NS5B polymerase S282T mutant; settings: Hepacivirus hominis
# Procedure, shortened: (§3)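 Recombinant HCV NS5B S282T (21-aa C-terminally truncated, E. coli-expressed, metal-affinity purified) in a de novo steady-state RNA synthesis assay on an unprimed minus-IRES RNA template. Run at 27°C in 50 mM HEPES pH 7.5 with 5 mM MgCl2 and 2 mM DTT. For the CTP analog, UTP/GTP/ATP were fixed at 10/100/100 μM while 32P-CTP and the inhibitor were varied. For the UTP analog, CTP/ATP/GTP were fixed at 10/100/100 μM while 32P-UTP and the inhibitor were varied.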
# [6] = tested on: C[C@@]1(F)[C@H](O)[C@@H](COP(=O)(O)OP(=O)(O)OP(=O)(O)O)O[C@H]1n1ccc(=O)[nH]c1=O; experiment: as §2; settings: Hepacivirus hominis; procedure, shortened: as §3
# [7] = molecular target: Creatine kinase M-type (Homo sapiens) (UniProt P06732); experiment: Activity of human creatine kinase isoform MM assessed as formation of RO2433 triphosphate at 200 uM
# Creatine kinase M-type (Homo sapiens), sequence (P06732 whole entry, canonical isoform): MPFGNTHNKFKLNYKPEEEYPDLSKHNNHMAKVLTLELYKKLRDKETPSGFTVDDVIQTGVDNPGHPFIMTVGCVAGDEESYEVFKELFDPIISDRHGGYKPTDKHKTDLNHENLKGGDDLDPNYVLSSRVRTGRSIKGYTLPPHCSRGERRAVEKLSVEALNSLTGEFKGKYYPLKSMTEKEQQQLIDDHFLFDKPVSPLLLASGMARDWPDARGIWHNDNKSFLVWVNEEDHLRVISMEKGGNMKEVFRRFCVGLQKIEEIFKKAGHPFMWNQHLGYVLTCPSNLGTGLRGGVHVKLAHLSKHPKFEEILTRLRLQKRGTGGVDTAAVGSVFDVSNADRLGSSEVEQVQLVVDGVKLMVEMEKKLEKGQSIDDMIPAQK
# Homo sapiens = species: Homo sapiens; experiment: Activity of human creatine kinase isoform MB assessed as formation of RO2433 triphosphate at 200 uM
# [8] = molecular target: T1, Phosphoglycerate kinase (Saccharomyces cerevisiae S288c) (UniProt P00560); experiment: Activity of yeast 3-phosphoglycerate kinase assessed as formation of RO2433 triphosphate at 200 uM
# T1 sequence (whole entry): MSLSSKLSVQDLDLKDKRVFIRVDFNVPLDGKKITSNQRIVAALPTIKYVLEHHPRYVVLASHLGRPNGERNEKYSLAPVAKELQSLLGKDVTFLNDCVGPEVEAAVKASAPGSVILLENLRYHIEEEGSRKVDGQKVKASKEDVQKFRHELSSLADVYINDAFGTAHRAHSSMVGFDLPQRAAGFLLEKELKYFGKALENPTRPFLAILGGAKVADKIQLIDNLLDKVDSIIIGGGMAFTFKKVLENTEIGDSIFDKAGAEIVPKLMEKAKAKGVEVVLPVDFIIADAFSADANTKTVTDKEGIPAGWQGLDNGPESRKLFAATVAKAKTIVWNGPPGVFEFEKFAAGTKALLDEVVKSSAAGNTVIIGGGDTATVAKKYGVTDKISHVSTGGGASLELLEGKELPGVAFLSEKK
# Huh-7 [9] = experiment: Ratio of Kcat to Km for cloned NDPK in human HuH7 cells assessed as formation of RO2433 triphosphate by spectrophotometry; type: cell-based; procedure, shortened: as §1
# [10] = molecular target: Creatine kinase B-type (Homo sapiens) (UniProt P12277); experiment: Activity of human creatine kinase isoform BB assessed as formation of RO2433 triphosphate at 200 uM
# Creatine kinase B-type (Homo sapiens), sequence (P12277 whole entry, canonical isoform): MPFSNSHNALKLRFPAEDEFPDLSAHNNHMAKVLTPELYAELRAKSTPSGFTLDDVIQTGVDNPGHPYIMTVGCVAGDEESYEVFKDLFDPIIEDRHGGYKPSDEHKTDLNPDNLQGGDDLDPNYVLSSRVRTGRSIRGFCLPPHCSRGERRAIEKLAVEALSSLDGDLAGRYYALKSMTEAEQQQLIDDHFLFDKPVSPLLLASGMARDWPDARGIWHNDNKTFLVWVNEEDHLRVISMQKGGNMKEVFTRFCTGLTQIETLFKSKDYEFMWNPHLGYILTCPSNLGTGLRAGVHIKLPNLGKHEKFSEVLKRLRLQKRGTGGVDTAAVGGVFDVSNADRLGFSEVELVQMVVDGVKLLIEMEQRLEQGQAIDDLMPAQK
# [11] = molecular target: Deoxycytidine kinase (Homo sapiens) (UniProt P27707); experiment: Activity of cloned deoxycytidine kinase in human HepG2 cells up to 1 mM; type: cell-based
# Deoxycytidine kinase (Homo sapiens), sequence (P27707 whole entry, looked up): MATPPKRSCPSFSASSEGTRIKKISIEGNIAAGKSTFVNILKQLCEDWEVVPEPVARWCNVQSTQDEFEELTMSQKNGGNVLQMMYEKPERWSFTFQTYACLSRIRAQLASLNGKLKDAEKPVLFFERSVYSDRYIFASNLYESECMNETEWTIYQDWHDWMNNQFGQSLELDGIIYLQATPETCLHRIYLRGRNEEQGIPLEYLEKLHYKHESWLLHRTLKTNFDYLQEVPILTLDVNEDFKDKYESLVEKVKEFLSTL
# [12] = molecular target: T2, Thymidine kinase 2, mitochondrial (Homo sapiens) (UniProt O00142); experiment: Activity of thymidine kinase 2 up to 1 mM
# T2 sequence (whole entry): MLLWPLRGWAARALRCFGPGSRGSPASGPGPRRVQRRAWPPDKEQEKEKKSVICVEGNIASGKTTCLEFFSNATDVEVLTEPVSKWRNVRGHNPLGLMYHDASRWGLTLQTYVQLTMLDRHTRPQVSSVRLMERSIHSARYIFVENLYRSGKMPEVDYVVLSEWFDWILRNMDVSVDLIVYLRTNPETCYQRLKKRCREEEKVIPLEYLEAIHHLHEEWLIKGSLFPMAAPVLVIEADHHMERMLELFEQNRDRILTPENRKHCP
# [13] = molecular target: T3, Thymidine kinase, cytosolic (Homo sapiens) (UniProt P04183); experiment: Activity of thymidine kinase 1 up to 1 mM
# T3 sequence (whole entry): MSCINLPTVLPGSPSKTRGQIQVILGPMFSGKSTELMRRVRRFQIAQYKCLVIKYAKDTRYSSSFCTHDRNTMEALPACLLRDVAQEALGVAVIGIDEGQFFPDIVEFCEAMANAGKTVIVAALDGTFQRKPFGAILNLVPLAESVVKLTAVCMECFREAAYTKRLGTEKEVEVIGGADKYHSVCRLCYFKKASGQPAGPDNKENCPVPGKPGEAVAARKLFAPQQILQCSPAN
# [14] = molecular target: T4, Uridine-cytidine kinase 1 (Homo sapiens) (UniProt Q9HA47); experiment: Activity of cloned uridine-cytidine kinase 1 in human HuH7 cells up to 1 mM; type: cell-based; settings: Huh-7
# T4 sequence (whole entry): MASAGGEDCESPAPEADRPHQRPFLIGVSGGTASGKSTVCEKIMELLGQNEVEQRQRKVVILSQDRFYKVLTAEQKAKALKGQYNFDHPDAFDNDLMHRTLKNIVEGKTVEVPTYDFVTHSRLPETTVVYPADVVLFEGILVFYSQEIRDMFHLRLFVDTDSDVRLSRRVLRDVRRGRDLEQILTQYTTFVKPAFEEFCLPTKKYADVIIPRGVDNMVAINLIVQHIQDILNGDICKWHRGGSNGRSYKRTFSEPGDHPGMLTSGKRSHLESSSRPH
# [15] = tested on: C[C@@]1(F)[C@H](O)[C@@H](CO)O[C@H]1n1ccc(N)nc1=O; experiment: Ratio of Kcat to Km for cloned 2'-deoxycytidine kinase in human HepG2 cells assessed as formation of formation of […] monophosphate by spectrophotometry; type: cell-based
# [16] = tested on: RNA-directed RNA polymerase (Hepacivirus hominis), O39930 [S282T]; experiment: Ratio of Ki to Km for HCV NS5B polymerase S282T mutant; procedure, shortened: as §3
# Hepacivirus hominis [17] = experiment: Fold resistance, ratio of Ki/Km for HCV NS5B polymerase S282T mutant to Ki/Km for wild type HCV NS5B polymerase
# Procedure, shortened: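 Ki and Km were measured for wild-type and S282T NS5B (C-terminal Δ21) by steady-state de novo RNA synthesis. Conditions were an unprimed minus-IRES template, 27°C, 50 mM HEPES pH 7.5, 5 mM MgCl2, 2 mM DTT, and varied 32P-labelled natural NTP with varied inhibitor. Fold resistance = (Ki/Km mutant)/(Ki/Km wild type).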
# Hepacivirus hominis [18] = experiment: Ratio of Ki to Km for wild type HCV NS5B polymerase
# Procedure, shortened: (§4)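 De novo RNA synthesis by NS5B lacking 21 C-terminal residues, in 50 mM HEPES pH 7.5 with 5 mM MgCl2 and 2 mM DTT at 27°C. Template was unprimed minus-IRES RNA, 2.8 μg each of enzyme and template. CTP 10 μM, ATP and GTP 100 μM; 32P-UTP and inhibitor were varied. Aliquots were quenched with EDTA/NaCl/citrate.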
# Hepacivirus hominis [19] = experiment: Activity of wild type HCV NS5B polymerase; procedure, shortened: as §4
# Huh-7 [20] = experiment: Ratio of Kcat to Km for cloned NDPK in human HuH7 cells assessed as formation of […] triphosphate by spectrophotometry; type: cell-based
# Deoxycytidine kinase (Homo sapiens), P27707, sequence (P27707 whole entry): as the sequence (P27707 whole entry, looked up) above
compound,measurement,setting,value
O=c1ccn([C@@H]2O[C@H](COP(=O)(O)OP(=O)(O)O)[C@@H](O)[C@H]2O)c(=O)[nH]1,Km,Huh-7 [1],156 µM
same,kcat,Huh-7 [1],145 s⁻¹
same,kcat/Km,Huh-7 [2],930000 M⁻¹ s⁻¹
C[C@@]1(F)[C@H](O)[C@@H](COP(=O)(O)O)O[C@H]1n1ccc(=O)[nH]c1=O,Activity,Hepatitis C virus [3],Active
same,Activity,Hepatitis C virus [4],Active
"RNA-directed RNA polymerase (Hepacivirus hominis), O39930 S282T",Km,[5],0.052 µM
same,Km,[6],0.15 µM
C[C@@]1(F)[C@H](O)[C@@H](COP(=O)(O)OP(=O)(O)O)O[C@H]1n1ccc(=O)[nH]c1=O,Activity,[7],inactive
same,Activity,Homo sapiens,inactive
same,Activity,[8],inactive
same,kcat/Km,Huh-7 [9],46000 M⁻¹ s⁻¹
same,Activity,[10],inactive
C[C@@]1(F)[C@H](O)[C@@H](CO)O[C@H]1n1ccc(=O)[nH]c1=O,Activity,[11],inactive
same,Activity,[12],inactive
same,Activity,[13],inactive
same,Activity,[14],inactive
"Deoxycytidine kinase (Homo sapiens), P27707",kcat/Km,[15],1.9 ×10⁻⁴ /µM/s
C[C@@]1(F)[C@H](O)[C@@H](COP(=O)(O)OP(=O)(O)OP(=O)(O)O)O[C@H]1n1ccc(=O)[nH]c1=O,Ki/Km,[16],147
same,Ratio,Hepacivirus hominis [17],23.7
same,Ki/Km,Hepacivirus hominis [18],6.2
C[C@@]1(F)[C@H](O)[C@@H](COP(=O)(O)OP(=O)(O)OP(=O)(O)O)O[C@H]1n1ccc(N)nc1=O,Km,Hepacivirus hominis [19],0.074 µM
same,Ki/Km,[16],6
same,Ratio,Hepacivirus hominis [17],7.5
same,Ki/Km,Hepacivirus hominis [18],0.8
C[C@@]1(F)[C@H](O)[C@@H](COP(=O)(O)OP(=O)(O)O)O[C@H]1n1ccc(N)nc1=O,kcat/Km,Huh-7 [20],15000 M⁻¹ s⁻¹
